From ChEMBL document CHEMBL3244147 (J Med Chem, 1978) come the findings set out here.

The source made the active and inactive calls. No cut-off for these calls is given here. Where a SMILES comes first, the peptide text is derived from it. The star is where a group is joined. NH(4-N(CH2CH2Cl)2-phenyl) = ClCCN(CCCl)c1ccc(N*)cc1; Cbz = O=C(OCc1ccccc1)*

In series [1] the test system is Liver. Nature of the series: Prodrug conversion in mouse liver homogenate assessed as cleavage of labelled compound. Format: ADME, tissue-based.
The nature of series [2]: Prodrug conversion in pig liver homogenate assessed as cleavage of labelled compound. Format: ADME, tissue-based, Sus scrofa.
Series [3] concerns Liver. Nature of the series: Prodrug conversion in guinea pig liver homogenate assessed as cleavage of labelled compound. Format: ADME, tissue-based, Cavia porcellus.
Series [4] has as its system Liver. Briefly: Prodrug conversion in mouse liver homogenate assessed as release of labelled carbobenzyloxy-L-pro-lyl-L-leucine. Format: ADME, tissue-based.
The nature of series [5]: Prodrug conversion in pig liver homogenate assessed as release of labelled carbobenzyloxy-L-pro-lyl-L-leucine. In kind it is ADME, tissue-based, Sus scrofa.
For series [6], the system named is Liver. Nature of the series: Prodrug conversion in guinea pig liver homogenate assessed as release of labelled carbobenzyloxy-L-pro-lyl-L-leucine. In kind it is ADME, tissue-based, Cavia porcellus.
The nature of series [7]: Drug metabolism assessed as bacterial collagenase-mediated compound disappearance after 24 hrs by TLC autoradiography. In kind it is ADME. The procedure, abridged:
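14C-labelled substrate at 2 mg/mL in dimethyl sulfoxide. 0.3 mL of it was mixed with 0.95 mL of pH 7.3 barbiturate/acetate/NaCl buffer containing calcium acetate, actidione and DMSO; the reaction mixture was 28% DMSO. The buffer held 5 mg bacterial collagenase (375 units/mg). Controls had no enzyme, trypsin or bovine serum albumin. Products were followed by TLC autoradiography.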

The subject of series [8] is Sarcoma-180. Nature of the series: Drug metabolism assessed as mouse Sarcoma 180 homogenate-mediated compound disappearance after 24 hrs by TLC autoradiography. In kind it is ADME. To be noted: sarcoma-180, 24 h. The procedure, abridged:
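S-180 tumour tissue (0.85 g) was homogenised in cold pH 7.3 calcium acetate/DMSO buffer containing actidione, then spun at 5000 rpm for 10 min. The supernatant replaced enzyme in the collagenase-type assay with 14C-labelled substrate (2 mg/mL in DMSO) in 28% DMSO reaction mixture. Disappearance and products were read by TLC autoradiography.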

Series [9] deals with Liver. Briefly: Prodrug conversion in rat liver homogenate assessed as cleavage of labelled compound. In kind it is ADME, tissue-based.
The subject of series [10] is Liver. Nature of the series: Prodrug conversion in rat liver homogenate assessed as release of labelled carbobenzyloxy-L-pro-lyl-L-leucine. Format: ADME, tissue-based.
The nature of series [11]: Toxicity in ip dosed CF1 mouse after 14 days of injection. Format: organism-based. As to conditions: in vivo. The method, boiled down:
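Female Carworth Farms mice, 16-20 g. Compound was suspended in 1% aqueous methylcellulose (ultrasonicated if insoluble) and diluted to doses of 4-324 mg/kg, given as 0.45 mL per mouse by a single intraperitoneal injection. Five mice per dose; survivors were counted at 14 days. LD50 is expressed in μmol/kg.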

Series [12] has as its system Sarcoma-180. Nature of the series: Antitumor activity against mouse Sarcoma 180 at 10 to 50% of LD50. Format: functional. The procedure, abridged: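 Mice carrying well-advanced Sarcoma-180 tumours received a single intraperitoneal dose.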

For orientation: LD50 means the dose at which mortality reaches 50%. A high value points to a less toxic substance.

Consider `CC(C)C[C@H](NC(=O)[C@@H]1CCCN1C(=O)O[14CH2]c1ccccc1)C(=O)NCC(=O)N1CCC[C@H]1C(=O)NCC(=O)Nc1ccc(N(CCCl)CCCl)cc1`, for which the Drug metabolism entry (in the series on Liver [1]; in series [2]; in the series with Liver [3]; with Liver [4]; in series [5]; in the series with Liver [6]) was “metabolite_detected” each time. Further, the Drug metabolism result (in [7]; in the series on Sarcoma-180 [8]; in the series with Liver [9]; in the series on Liver [10]) was “metabolite_detected” throughout.
For `CC(C)C[C@H](NC(=O)[C@@H]1CCCN1C(=O)[C@@H](C)NC(=O)OC(C)(C)C)C(=O)NCC(=O)N1CCC[C@H]1C(=O)NCC(=O)Nc1ccc(N(CCCl)CCCl)cc1`, the LD50 at 336 h in series [11] amounted to 94.5 µmol/kg.
The same measure, in the same setting: to `O=C(CNC(=O)[C@@H]1CCCN1C(=O)OCc1ccccc1)Nc1ccc(N(CCCl)CCCl)cc1` belongs 119 µmol/kg.
`CC(C)C[C@H](NC(=O)[C@@H]1CCCN1C(=O)[C@H](N)CCCCN)C(=O)NCC(=O)N1CCC[C@H]1C(=O)NCC(=O)Nc1ccc(N(CCCl)CCCl)cc1.O=C(O)C(F)(F)F` came in with an LD50 at 336 h in series [11] of 78 µmol/kg. Moreover, in the series with Sarcoma-180 [12], the result was inactive.
Turning to `CC(C)C[C@H](NC(=O)[C@@H]1CCCN1C(=O)[C@@H](CCCCNC(=O)OC(C)(C)C)NC(=O)OC(C)(C)C)C(=O)NCC(=O)N1CCC[C@H]1C(=O)NCC(=O)Nc1ccc(N(CCCl)CCCl)cc1`, the median lethal dose (LD50) at 336 h in series [11] was determined as 100 µmol/kg.
Still for that read-out and setting: to `NCC(=O)N1CCC[C@H]1C(=O)NCC(=O)Nc1ccc(N(CCCl)CCCl)cc1.O=C(O)C(F)(F)F` belongs 19.7 µmol/kg.
On to `CC(C)C[C@H](NC(=O)[C@@H]1CCCN1C(=O)OCc1ccccc1)C(=O)NCC(=O)N1CCC[C@H]1C(=O)NCC(=O)Nc1ccc(N(CCCl)CCCl)cc1` (Cbz-PLGPG-{NH(4-N(CH2CH2Cl)2-phenyl)}), for which, in series [11], the LD50 at 336 h was found to be 123 µmol/kg. Also, the result in the series with Sarcoma-180 [12] was inactive.
In turn, `CC(C)C[C@H](NC(=O)[C@@H]1CCCN1C(=O)[C@H](N)Cc1ccccc1)C(=O)NCC(=O)N1CCC[C@H]1C(=O)NCC(=O)Nc1ccc(N(CCCl)CCCl)cc1.O=C(O)C(F)(F)F` returned a median lethal dose (LD50) at 336 h in [11] of 106 µmol/kg.
Compound `CC(C)C[C@H](N)C(=O)NCC(=O)N1CCC[C@H]1C(=O)NCC(=O)Nc1ccc(N(CCCl)CCCl)cc1.O=C(O)C(F)(F)F` (H-LGPG-{NH(4-N(CH2CH2Cl)2-phenyl)}) showed a 50% lethal dose (LD50) at 336 h in series [11] of 10.4 µmol/kg.
The same measure, in the same setting: to `CC(C)C[C@H](NC(=O)[C@@H]1CCCN1C(=O)[C@@H](Cc1ccccc1)NC(=O)OC(C)(C)C)C(=O)NCC(=O)N1CCC[C@H]1C(=O)NCC(=O)Nc1ccc(N(CCCl)CCCl)cc1` belongs 105 µmol/kg.
